Reference: ChEMBL document CHEMBL5154945, “Discovery and Optimization of Pyrrolopyrimidine Derivatives as Selective Disruptors of the Perinucleolar Compartment, a Marker of Tumor Progression toward Metastasis” (J Med Chem, 2022)

Key:
Assay type in all cases: functional, cell-based
PC-3M = assay: Antiproliferative activity against human PC-3M cells expressing PTB/GFP fusion protein assessed as reduction of nucleolar volume at 1 to 30 uM measured after 24 hrs by Nucleolar-id Green Detection based confocal microscopic analysis; settings: dose 1-30 µM, DDE = dose-dependent effect
Summary of the method: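 PC-3M cells grown in RPMI 1640 with 10% FBS and penicillin/streptomycin, trypsinized at 70% confluence, and seeded at 2×10^5 cells/mL overnight at 37 °C, 5% CO₂. Medium replaced with compound or 1% DMSO for 24 h. Nucleoli stained with Nucleolar-ID Green and nuclei with Hoechst 33342, then imaged by confocal microscopy. Bright green objects in three images per condition normalized to nuclei count; vehicle set to 100.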

EKVX = assay: Anticancer activity against human EKVX cells assessed as cell growth inhibition; settings: dose 1-100 µM, DDE = dose-dependent effect
NCI-H226 = assay: Anticancer activity against human NCI-H226 cells assessed as cell growth inhibition; settings: dose 1-100 µM, DDE = dose-dependent effect
COLO 205 = assay: Anticancer activity against human COLO 205 cells assessed as cell growth inhibition; settings: dose 1-100 µM, DDE = dose-dependent effect
LOX IMVI = assay: Anticancer activity against human LOX IMVI cells assessed as cell growth inhibition; settings: dose 1-100 µM, DDE = dose-dependent effect
SK-MEL-28 = assay: Anticancer activity against human SK-MEL-28 cells assessed as cell growth inhibition; settings: dose 1-100 µM, DDE = dose-dependent effect
UACC-62 = assay: Anticancer activity against human UACC-62 cells assessed as cell growth inhibition; settings: dose 1-100 µM, DDE = dose-dependent effect
786-0 = assay: Anticancer activity against human 786-0 cells assessed as cell growth inhibition; settings: dose 1-100 µM, DDE = dose-dependent effect
DU-145 = assay: Anticancer activity against human DU-145 cells assessed as cell growth inhibition; settings: dose 1-100 µM, DDE = dose-dependent effect
MDA-MB-231 = assay: Anticancer activity against human MDA-MB-231 cells assessed as cell growth inhibition; settings: dose 1-100 µM, DDE = dose-dependent effect

Measured: Activity

N=c1c2c(-c3ccccc3)c(-c3ccccc3)n(Cc3ccccc3)c2ncn1[C@H]1CC[C@H](O)CC1 [ML-246]
active: PC-3M Dde | EKVX Dde | NCI-H226 Dde | COLO 205 Dde | LOX IMVI Dde | SK-MEL-28 Dde | UACC-62 Dde | 786-0 Dde | DU-145 Dde | MDA-MB-231 Dde
